Experimental data as given in PubChem BioAssay.
Inconclusive results are not listed. Activity calls are given as the source filed them.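 Rule for the calls, unless noted: active = viability at or below 27.92% in each of two runs, the all-compound median minus 4 SD; inconclusive = no clear call, values can overlap the other calls; inactive = the rest.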

Columns and labels:
[1] = OD615 S. cerevisiae growth inhibition, permissive medium, pilot counter-assay, permissive growth control for S. cerevisiae lifespan shortening project (AID 705;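 active = growth inhibition above 25% in both replicates, a cutoff set 3 SD above the mean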); details: OD615, 24 h, at 10 µM, stronger effect = higher value
Outline: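 System: Engineered DeaD yeast | Buffer or medium: SC raffinose/galactose permissive medium | Doses: 10 µM single dose, 0.25% DMSO | Times: 24 h exposure, 30 °C | Measured by: OD615 turbidity read | Read-out: Yeast growth inhibition indicated by reduced 24 h OD615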

[2] = Restrictive medium S. cerevisiae growth inhibition, OD615, pilot screen of yeast lifespan reduction project, restrictive growth control (AID 706;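 active = growth inhibition above a set limit, 3 SD over mean compound inhibition, in both replicates, cut at about 43% in these data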;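 note: modified DeaD lifespan yeast strain shifted to restrictive glucose medium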); details: OD615, 48 h, at 10 µM, stronger effect = higher value
Outline: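 Assay system: engineered S. cerevisiae DeaD strain; Buffer or medium: CSMM-D glucose medium; Dosing: 10 µM compound, 0.25% DMSO; Times: cell pre-growth 4 h, compound exposure 48 h, 30 °C; Detection: absorbance (optical density) measured at 615 nm.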

[3] = viability gain of MRP-1-high H69AR cells under doxorubicin, pilot screen, MRP-1 activator project, CellTiter-Glo, duplicate (AID 807;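 active = viability increase at or above a cutoff of the median across tested compounds plus 3 SD, cut at about 8.5% in these data, passing the limit was not always enough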;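 note: compound pretreatment 18-22 h then 72 h combined with doxorubicin; 0% = doxorubicin alone and 100% = vehicle without doxorubicin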); details: H69AR viability with doxorubicin, CellTiter-Glo luminescence; at 10 µM; stronger effect = higher value
[4] = growth suppression of beta-catenin knockout HCT116, pilot screen, human colon tumor cells (AID 823;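 active = cell viability at or below a set limit in both duplicate runs, the limit being the all-compound median minus 4 SD, cut at about 23% in these data, passing the limit was not always enough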;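 note: 0% = wells killed by 20 µM Hyamine and 100% = untreated DMSO cell wells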); details: CellTiter-Glo, 60 h, at 10 µM, stronger effect = lower value
[5] = growth suppression of PTEN-deleted HCT116, pilot screen, cell-based, HCT116 clonal line, CellTiter-Glo (AID 824); details: 60 h, at 10 µM, stronger effect = lower value;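 note: 0% = 20 µM Hyamine control and 100% = vehicle cell control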
[6] = inhibitors of the yeast RAM network, pilot screen, dse1pr::URA3 reporter, 5-FOA selection (AID 869;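 active = inhibition over a set limit, the all-compound mean plus 3 SD, in both replicate runs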;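 note: 0% = DMSO wells with no growth and 100% = 10 µM 1-NA-PP1 with full growth; RAM network block rescues cells from 5-FOA so hits raise OD615 growth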); details: S. cerevisiae dse1pr::URA3 5-FOA growth, OD615, 2 d; at 10 µM; stronger effect = higher value; strain carries analog-sensitive mutant Cbk1 kinase
[7] = RAM signaling pathway blockade in yeast – S. cerevisiae, Pdr1DBD-CYC8 efflux-inhibited sensitized strain, primary screen (AID 1298;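 active = RAM network inhibition above 8.4% in each of two replicates, 3 SD over the compound average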;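 note: 0% = DMSO untreated cells without growth and 100% = 10 µM 1-NA-PP1 full growth; higher means more yeast growth rescued from 5-FOA killing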); details: S. cerevisiae cbk1-as DSE1-URA3 strain, 5-FOA growth OD615, 2 d; at 50 µM; stronger effect = higher value

Cc1c(NC(=O)c2ccco2)cccc1-c1nc2cccnc2s1
inactive: growth inhibition [1] 1.62% | growth inhibition [2] -4.21% | viability increase [3] -4.21% | viability [4] 97.4% | viability [5] 95.5% | inhibition [6] 2.2% | RAM network inhibition [7] 5.74%

CSc1nnc(NC(=O)C2CCCCC2)s1
inactive: growth inhibition [1] -7.81% | growth inhibition [2] -6.62% | viability increase [3] 0.06% | viability [4] 97% | viability [5] 99.3% | inhibition [6] -0.045% | RAM network inhibition [7] 0.63%

COc1ccc(S(=O)(=O)Cc2ccc(C(=O)N3CCN(C4CCCCC4)CC3)o2)cc1
inactive: growth inhibition [1] 8.67% | growth inhibition [2] 7.12% | viability increase [3] -2.58% | viability [4] 78.9% | viability [5] 90% | inhibition [6] 0.75% | RAM network inhibition [7] -1.9%

O=C1c2ccccc2C(Nc2ccc(Cl)cn2)N1c1ccccn1 (configuration not stated)
inactive: growth inhibition [1] -15.4% | growth inhibition [2] 0.32% | viability increase [3] -4.01% | viability [4] 75.1% | viability [5] 81.1% | inhibition [6] 2.39% | RAM network inhibition [7] 8.97%

Nc1c(C(=O)Nc2ccc3c(c2)OCCO3)nnn1CCc1ccccc1
inactive: growth inhibition [1] -3.04% | growth inhibition [2] 3.6% | viability increase [3] -5.88% | viability [4] 39.1% | viability [5] 35.4% | inhibition [6] 1.43% | RAM network inhibition [7] 7.68%

CCOC(=O)c1c(NC(=O)C2CCCN2S(=O)(=O)c2cccc3nsnc23)sc(C)c1C (configuration not stated)
inactive: growth inhibition [1] -7.06% | growth inhibition [2] -0.39% | viability increase [3] 0.59% | viability [4] 74% | viability [5] 72.5% | inhibition [6] 0.565% | RAM network inhibition [7] 7.77%

Cc1ccc2c(c1)C(c1ccc(F)cc1)N(C(=O)C1CC1)CC(=O)N2 (configuration not stated)
inactive: growth inhibition [1] -3.41% | growth inhibition [2] -4.04% | viability increase [3] -1.19% | viability [4] 83% | viability [5] 75.2% | inhibition [6] -0.015% | RAM network inhibition [7] 1.7%

CCOC(=O)C1CCCN(C(=O)N2CCOCC2)C1 (configuration not stated)
inactive: growth inhibition [1] -4.19% | growth inhibition [2] -5.3% | viability increase [3] -0.82% | viability [4] 97.6% | viability [5] 99.1% | inhibition [6] -0.095% | RAM network inhibition [7] 0.21%

CCCCCSc1nc2c(c(=O)[nH]c(=O)n2C)n1CCc1ccccc1
inactive: growth inhibition [1] -3.08% | growth inhibition [2] -4.46% | viability increase [3] -1.88% | viability [4] 69.6% | viability [5] 87% | inhibition [6] 2.75% | RAM network inhibition [7] 8.01%

Cc1ccc(NC(=O)c2cc(NC(=O)C3CC=CCC3C(=O)O)ccc2N2CCOCC2)cc1 (configuration not stated)
inactive: growth inhibition [1] -11.6% | growth inhibition [2] -5.87% | viability increase [3] -3.64% | viability [4] 97.3% | viability [5] 95.1% | inhibition [6] 1.23% | RAM network inhibition [7] 2.82%

COc1ccc(OC)c(NC(=O)C2CCCN(S(=O)(=O)c3cccc4cccnc34)C2)c1 (configuration not stated)
inactive: growth inhibition [1] -12.7% | growth inhibition [2] -10.7% | viability increase [3] -3.24% | viability [4] 87.3% | viability [5] 80.1% | inhibition [6] 1.78% | RAM network inhibition [7] 6.71%

Cc1nn(-c2ccccc2)c2sc(C(=O)OCN3C(=O)c4ccccc4C3=O)cc12
inactive: growth inhibition [1] -8.01% | growth inhibition [2] -6.25% | viability increase [3] -3.32% | viability [4] 83.6% | viability [5] 85.2% | inhibition [6] 2.55% | RAM network inhibition [7] 4.24%

CC(=O)N1CCN(c2ccc(NCc3ccc(F)cc3)cc2)CC1
inactive: growth inhibition [1] -7.68% | growth inhibition [2] 0.705% | viability increase [3] -2.9% | viability [4] 90.1% | viability [5] 83.1% | inhibition [6] 2.81% | RAM network inhibition [7] 2.34%

Cc1cccc(NC(=O)C2CCCN2S(=O)(=O)c2cccc3cccnc23)c1 (configuration not stated)
inactive: growth inhibition [1] -13% | growth inhibition [2] -6.59% | viability increase [3] -3.17% | viability [4] 85.3% | viability [5] 84% | inhibition [6] 0.065% | RAM network inhibition [7] 1.73%

CC1=C(C(=O)OC(C)C)C(c2c[nH]c3ccccc23)n2ncnc2N1 (configuration not stated)
inactive: growth inhibition [1] -5.16% | growth inhibition [2] -3.17% | viability increase [3] -1.69% | viability [4] 105% | viability [5] 97.1% | inhibition [6] 2.2% | RAM network inhibition [7] -0.16%

CCCOc1ccc(C2c3c(oc4cc(C)c(C)cc4c3=O)C(=O)N2CCCN(C)C)cc1 (configuration not stated)
inactive: growth inhibition [1] -3.96% | growth inhibition [2] -1.01% | viability increase [3] 0.77% | viability [4] 104% | viability [5] 109% | inhibition [6] 0.185% | RAM network inhibition [7] -0.1%

O=C(NCc1ccc2c(c1)OCO2)C1CC(=O)N(CCc2ccccc2)C1 (configuration not stated)
inactive: growth inhibition [1] 0.26% | growth inhibition [2] 0.755% | viability increase [3] -0.29% | viability [4] 96.1% | viability [5] 95.7% | inhibition [6] 2.38% | RAM network inhibition [7] 2.32%

CCC(=O)Nc1cccc(NC(=O)c2cc3ccccc3o2)c1
inactive: growth inhibition [1] -10.9% | growth inhibition [2] -9.17% | viability increase [3] -1.82% | viability [4] 93.8% | viability [5] 90.2% | inhibition [6] 1.2% | RAM network inhibition [7] 5.21%

COc1ccc(N2C(=O)C3CCCN3C2c2ccc(C)cc2)cc1 (configuration not stated)
inactive: growth inhibition [1] -2.01% | growth inhibition [2] 2.53% | viability increase [3] -1.95% | viability [4] 97.6% | viability [5] 99.2% | inhibition [6] 1.94% | RAM network inhibition [7] -1.51%

O=C(Nc1cccnc1)c1cc(-c2ccc(Br)cc2)on1
inactive: growth inhibition [1] -9.68% | growth inhibition [2] -9.79% | viability increase [3] 0.92% | viability [4] 100% | viability [5] 95.9% | inhibition [6] 0.76% | RAM network inhibition [7] 6.96%

O=C(O)CCCC(=O)N1CCN(c2cccc(Cl)c2)CC1
inactive: growth inhibition [1] -2.97% | growth inhibition [2] -1.71% | viability increase [3] -1.22% | viability [4] 95.2% | viability [5] 86.2% | inhibition [6] 2.33% | RAM network inhibition [7] 4.6%

O=C1c2cccnc2C(=O)N1Cc1cccs1
inactive: growth inhibition [1] -1.61% | growth inhibition [2] -4.64% | viability increase [3] -0.5% | viability [4] 98.5% | viability [5] 102% | inhibition [6] 1.4% | RAM network inhibition [7] 0.21%

COc1ccc(Nc2cc(C)nc3nc(C)nn23)cc1Cl
inactive: growth inhibition [1] 0.45% | growth inhibition [2] 13.4% | viability increase [3] -3.91% | viability [4] 101% | viability [5] 93.5% | inhibition [6] -0.465% | RAM network inhibition [7] -0.01%

Cc1ccccc1-n1nc(-c2ccc(N)cc2)cc1N
inactive: growth inhibition [1] 3.39% | growth inhibition [2] 2.1% | viability increase [3] -2.52% | viability [4] 101% | viability [5] 94.7% | inhibition [6] 0.8% | RAM network inhibition [7] 2.8%

O=C(CSc1nccn1-c1cccc(Cl)c1)Nc1ccc2c(c1)OCCO2
inactive: growth inhibition [1] -11.7% | growth inhibition [2] 2.4% | viability increase [3] 6.11% | viability [4] 101% | viability [5] 93% | inhibition [6] 2.52% | RAM network inhibition [7] 3.35%

CCSCCOC(=O)C1=C(C)NC(=O)NC1c1ccc2c(c1)OCO2 (configuration not stated)
inactive: growth inhibition [1] 3.31% | growth inhibition [2] 3.72% | viability increase [3] -1.35% | viability [4] 94.3% | viability [5] 94.5% | inhibition [6] 2.05% | RAM network inhibition [7] 0.41%

O=C(N1CCOCC1)N1CCN(c2ccccc2F)CC1
inactive: growth inhibition [1] -0.135% | growth inhibition [2] 0.07% | viability increase [3] -2.64% | viability [4] 97.9% | viability [5] 99.7% | inhibition [6] 0.325% | RAM network inhibition [7] 4.21%

CN1CCN(c2ncnc3c2sc2nc(N4CCCC4)c4c(c23)CC(C)(C)OC4)CC1
inactive: growth inhibition [1] -21.2% | growth inhibition [2] -18.1% | viability increase [3] -3.25% | viability [4] 99.6% | viability [5] 97.1% | inhibition [6] 0.735% | RAM network inhibition [7] -0.84%

Cc1cc2ccccc2n1CCNC(=O)COc1ccccc1
inactive: growth inhibition [1] -3.44% | growth inhibition [2] 11.8% | viability increase [3] -0.8% | viability [4] 99.2% | viability [5] 94.2% | inhibition [6] 2.31% | RAM network inhibition [7] 8.38%

Cc1cccc(NC(=O)c2ccccc2Br)n1
inactive: growth inhibition [1] 4.2% | growth inhibition [2] 24% | viability increase [3] -3.61% | viability [4] 103% | viability [5] 94% | inhibition [6] 0.97% | RAM network inhibition [7] 2.02%

CCOc1ccc(Cn2nnc(C(=O)NCCc3ccccc3)c2N)cc1
active: viability increase [3] 10.7%
inactive: growth inhibition [1] 1.4% | growth inhibition [2] 2.79% | viability [4] 96.9% | viability [5] 89.9% | inhibition [6] 2.5% | RAM network inhibition [7] 4.53%

C=CCOC(=O)C1CC=CCC1C(=O)Oc1ccc(F)cc1F (configuration not stated)
inactive: growth inhibition [1] -18.3% | growth inhibition [2] -15.3% | viability increase [3] -1.32% | viability [4] 100% | viability [5] 94% | inhibition [6] 2.56% | RAM network inhibition [7] 1.82%

CSc1nc(C)nc2c1c(=O)n(C)c(=O)n2C
inactive: growth inhibition [1] 9.37% | growth inhibition [2] 6.23% | viability increase [3] -1.42% | viability [4] 108% | viability [5] 94.2% | inhibition [6] 0.68% | RAM network inhibition [7] 0.26%

CCOc1ccccc1NC(=O)N1CCCC1C(=O)Nc1ccc(-n2cnnn2)c(C)c1 (configuration not stated)
inactive: growth inhibition [1] -11.3% | growth inhibition [2] -16.2% | viability increase [3] 0.16% | viability [4] 102% | viability [5] 97.9% | inhibition [6] 1.86% | RAM network inhibition [7] 2.1%

CC1(C)CCCC2=C1CC1C(=O)N(Cc3cccnc3)C(=O)C1C2 (configuration not stated)
inactive: growth inhibition [1] -6.32% | growth inhibition [2] -10.3% | viability increase [3] -0.2% | viability [4] 82.2% | viability [5] 86.7% | inhibition [6] 1.11% | RAM network inhibition [7] 4.53%

Clc1ccc(-n2ncc3c(NCC4CCCO4)ncnc32)cc1 (configuration not stated)
inactive: growth inhibition [1] -7.04% | growth inhibition [2] -19.4% | viability increase [3] -5.71% | viability [4] 37.6% | viability [5] 37.2% | inhibition [6] 0.57% | RAM network inhibition [7] 8.53%
